The source made the active and inactive calls. The rule behind the calls is not given here.
How the values were obtained:
[1] = system: Pleurotus ostreatus; assay: Antifungal activity against Pleurotus ostreatus Plo5 at 100 uM by growth based assay; assay type: functional
Procedure, shortened: (§1)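 Mycelial discs cut from 5-day-old cultures were placed centrally on MEA (Blakeslee's formula) agar plates containing inhibitor at 0.1 mM final concentration or solvent control. Plates were incubated at 28°C and growth was scored daily. Radial growth rate (RGR) and initial growth inhibition (IGI) were derived and expressed as percent of the matching solvent control. Each compound was tested in triplicate.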

[2] = system: Curvularia lunata; assay: Antifungal activity against Cochliobolus lunatus strain MUCL 38696 at 100 uM by growth based assay; assay type: functional, organism-based; procedure, shortened: as §1
[3] = system: Aspergillus niger; assay: Antifungal activity against Aspergillus niger N402 cspA1 at 100 uM by growth based assay; assay type: functional; procedure, shortened: as §1

| Compound | inhibition [2] | also measured |
| --- | --- | --- |
| O=C(O)c1ccc(-n2cccc2)cc1 | Active | inhibition [1]: inactive; inhibition [3]: Active |
| Cc1cc(C(=O)O)ccc1-n1cccc1 | – | inhibition [1]: inactive |
| Cc1cc(C)n(-c2ccc(C(=O)O)cc2)n1 | inactive | – |
| O=C(O)c1ccc(N2CCCCC2)cc1Cl | inactive | – |
| O=C(O)c1ccc(N2CCCC2=O)cc1 | inactive | – |
| O=C(O)c1ccc(-c2ccc(Cl)cc2)cc1 | – | inhibition [3]: inactive |
| O=C(O)c1ccc2ccccc2c1 | inactive | – |
| O=C(O)c1ccc(CN2CCCC2)cc1 | inactive | – |
| O=C(O)c1ccc(-c2ccc(Cl)c(F)c2)cc1 | Active | inhibition at 100 µM [1]: 75%; inhibition at 100 µM [3]: 30% |
| CC1CCN(c2ccc(C(=O)O)cc2)CC1 | Active | – |
| O=C(O)c1ncc(N2CCCC2)cc1Cl | inactive | – |
| O=C(O)c1ccc(F)cc1 | inactive | – |
| Cc1ccn(-c2ccc(C(=O)O)c(Cl)c2)n1 | inactive | – |
| O=C(O)c1ccc(C(=O)O)cc1 | inactive | – |
| O=C(O)c1ccc(-c2cc(F)c(F)cc2F)cc1 | Active | inhibition [3]: Active |
| Cn1ccc(-c2ccc(C(=O)O)cc2)n1 | inactive | – |

| Compound | inhibition [2] | also measured |
| --- | --- | --- |
| Cc1cc(C=O)c(C)n1-c1ccc(C(=O)O)cc1 | inactive | – |
| O=C(O)c1ccc(-c2cccc(F)c2)cc1 | Active | inhibition [3]: Active |
| Cc1cc(C(=O)O)ccc1-n1c(C)ccc1C | inactive | – |
| O=C(O)c1ccc(C2CCCCC2)cc1 | inactive | – |
| O=C(O)c1ccc(-c2ccc(Cl)c(Cl)c2)cc1 | – | inhibition [3]: inactive |
| O=C(O)c1ccc(N2CCCC2)cc1 | inactive | – |
| O=S(=O)(O)c1cc[n+](-c2ccc(Cl)cc2)cc1 | inactive | – |
| O=C(O)c1ccc(-c2ccc(C(=O)O)cc2)cc1 | inactive | – |
| O=C(O)c1ccc(N2CCCC2)cc1Cl | inactive | inhibition [3]: Active |
| CC(=O)c1cc(C)n(-c2ccc(C(=O)O)cc2)c1C | inactive | – |
| O=C(O)c1ccc(-c2ccc(F)cc2)cc1 | Active | inhibition at 100 µM [1]: 75%; inhibition [3]: Active |
| Cc1cc(C)n(-c2ccc(S(=O)(=O)O)cc2)n1 | inactive | – |
| O=C(O)c1ccc(N2CCCC2)nc1 | inactive | – |
| O=C(O)c1ccc(-c2cccs2)cc1 | Active | inhibition [1]: Active; inhibition [3]: Active |
| O=C(O)c1ccc(-c2ccsc2)cc1 | Active | inhibition at 100 µM [1]: 75% |
| Cc1ccc(C)n1-c1ccc(C(=O)O)cc1 | inactive | – |
